This sample holds only a part of the variants without activity.
B1: tRNA (parent)
chain: GUUCCGUUGGCGUAAUGGUAACGCGUCUCCCUCCUAAGGAGAAGACUGCGGGUUCGAGUCCCGUACGGAACG

Variants of: B1
Test: yeast fitness relative to wild type (ratio to wild type); higher = fitter; tRNA-Arg(CCU), competitive growth, 37 C, YPD
Outline: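 For this measurement, the tRNA-Arg(CCU) gene was varied by chemical synthesis at a 3% per-site mutation rate across 69 sites, and each variant was placed at the native genomic locus in Saccharomyces cerevisiae. The pooled strains went through a 24-hour competition in YPD at 37°C in six parallel replicates, with amplicons from start and end populations read by 100-nucleotide paired-end sequencing. Darwinian fitness relative to wild type followed from the change in each genotype's frequency. Genotypes needed ≥ 100 starting reads, and estimates < 0.5 were set to 0.5.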

Compared with U28C C60G, C11U C22U C66U is lower in yeast fitness: 0.572 for the first, 0.517 for the second.

C30G U32A C66U and C29A A36U A40U C55U G56A U59C cannot be ordered by yeast fitness: no more than 0.5 for the first, no more than 0.5 for the second.

U8C U13A C22G C24G A36U A40C G51C and U16A A21G C34U cannot be ordered by yeast fitness: no more than 0.5 for the first, no more than 0.5 for the second.

Going from U7A U19C A43G C60G to C4A G6A A21C C24U, the yeast fitness rises from no more than 0.5 to 0.562.

Going from U7G A21C G44C to G12C C46U, the yeast fitness rises from 0.545 to 0.815.

Compared with C22A A37U G44A A70G, A42G C49G U54C G63C A70U is higher in yeast fitness: no more than 0.5 for the first, 0.547 for the second.

First: A21C C34G A36G C46A
Second: A20C C24U G44A C60G
The yeast fitness of the first is higher: 0.586 for the first, no more than 0.5 for the second.

G6C G17A A36U and G39A G56C C66A cannot be ordered by yeast fitness: no more than 0.5 for the first, no more than 0.5 for the second.

Going from C5A A20G C49A to G9A A15U A20G G44C C61U, the yeast fitness falls from 0.568 to no more than 0.5.

Going from G17C C33A C55A to G12A G48C U54A, the yeast fitness falls from 0.672 to 0.59.

Compared with C11A, U3C C22U G48A is higher in yeast fitness: 0.676 for the first, 0.955 for the second.

First: C5A A20U C31G
Second: C11G U26C A45C A57C U59G
The yeast fitness of the first is higher: 0.585 for the first, no more than 0.5 for the second.

Going from C4U C46U A69C to C49A G63A, the yeast fitness falls from 0.817 to 0.582.

Compared with U8G G10C A20G C55U, U8C A42U A70G is higher in yeast fitness: no more than 0.5 for the first, 0.729 for the second.

Compared with C31A U35C G41A, U13C A45U is higher in yeast fitness: no more than 0.5 for the first, 0.929 for the second.

Compared with G18A U32G A69G, A21U U26A is higher in yeast fitness: no more than 0.5 for the first, 0.722 for the second.

First: U32A A37C G51C A57U
Second: C11A C27G C34A A42C U54C C60A C62G A70U
The yeast fitness of the first is lower: no more than 0.5 for the first, 0.624 for the second.

First: C5A C46U U59C
Second: C24U C27U A40G G44A
The yeast fitness of the first is higher: 0.728 for the first, no more than 0.5 for the second.

U16C C33U A36C G56C and C30A A40C G56A cannot be ordered by yeast fitness: no more than 0.5 for the first, no more than 0.5 for the second.

First: G25C G38A
Second: A43U U59A
The yeast fitness of the first is higher: 0.951 for the first, 0.807 for the second.

C5G U13A C22G C29G A40U U54C and C5G G6A A15G cannot be ordered by yeast fitness: no more than 0.5 for the first, no more than 0.5 for the second.

Compared with A42C G67A, C5U C31A A40G C61U A65U is lower in yeast fitness: 0.833 for the first, no more than 0.5 for the second.

C4G U16G C30U C34A U53G A70C and C27U C33G A43U C60G cannot be ordered by yeast fitness: no more than 0.5 for the first, no more than 0.5 for the second.

Going from C4U C24U C30A to G9C U26C U54G, the yeast fitness falls from 0.597 to no more than 0.5.

G9A A21U C24G U28A C60G A70C and U3A U16C U19C C46U cannot be ordered by yeast fitness: no more than 0.5 for the first, no more than 0.5 for the second.

Compared with C27G C60G A65U, U13G G63C is higher in yeast fitness: 0.641 for the first, 0.696 for the second.

C5U U16A C34A A70G and A14G U28G G41C G48A U64C cannot be ordered by yeast fitness: no more than 0.5 for the first, no more than 0.5 for the second.

Compared with U2C A15C U19C C22G U59C C60G, G23A C33G C62A is higher in yeast fitness: no more than 0.5 for the first, 0.742 for the second.

Compared with U26G G50C C66U, G48A U64G is higher in yeast fitness: no more than 0.5 for the first, 1 for the second.

First: U16C A21C A37G C55A
Second: G9A A20G A21U
The yeast fitness of the first is lower: no more than 0.5 for the first, 0.57 for the second.

G12C G25U G44C and C24U C29U A36C A42U C66A cannot be ordered by yeast fitness: no more than 0.5 for the first, no more than 0.5 for the second.

Compared with C5A C22G C49G, U2C C55G G56C A69U is lower in yeast fitness: 0.563 for the first, no more than 0.5 for the second.

First: C29U C31A C66G G67U
Second: U7A C27U C29U G63A
The yeast fitness of the first is lower: no more than 0.5 for the first, 0.598 for the second.

Compared with C5G A20C C24U C55U, C11U C27U U35C C61G is higher in yeast fitness: no more than 0.5 for the first, 0.606 for the second.

C5A U16A A45G G50A C61U and C4G G12A C27A C31A G52A G58C A70G cannot be ordered by yeast fitness: no more than 0.5 for the first, no more than 0.5 for the second.

Compared with C27A A65G C66U, U19C G56A is higher in yeast fitness: 0.772 for the first, 0.91 for the second.

G10C C30A C66U and G12A A15C G58C cannot be ordered by yeast fitness: no more than 0.5 for the first, no more than 0.5 for the second.

Compared with C5U C24G A40C A45U, C5U C27U G41A is higher in yeast fitness: no more than 0.5 for the first, 0.573 for the second.

Compared with G6C A21G U32C G48A, G9C A70G is lower in yeast fitness: 0.716 for the first, 0.615 for the second.

First: G6A A20G C31G C46U G67A
Second: C27U C49U U54A A57G C66A
The yeast fitness of the first is lower: no more than 0.5 for the first, 0.629 for the second.

C4A C33G A45G A70U and G17C U19C A20G G68U cannot be ordered by yeast fitness: no more than 0.5 for the first, no more than 0.5 for the second.

Going from U7A C29G A36C to U26A C27U A65G, the yeast fitness rises from 0.566 to 1.

Going from U2C G44A to G17C C24G U28A C30U C49U A65U A69C, the yeast fitness falls from 0.86 to no more than 0.5.

Compared with C5G C30U G67C, C22G U59A A69G is lower in yeast fitness: 0.938 for the first, no more than 0.5 for the second.

A14U C46A C66U and U8C A42G A70C cannot be ordered by yeast fitness: no more than 0.5 for the first, no more than 0.5 for the second.

C22U U32C G52A C61U and A20U G38C C46A cannot be ordered by yeast fitness: no more than 0.5 for the first, no more than 0.5 for the second.

Going from C4U U8G U19A A21C A70U to U2C C31G G58C G67C, the yeast fitness rises from no more than 0.5 to 0.53.

Going from G51A A57U A65U G68A A70U to A20U A42C G48A, the yeast fitness rises from no more than 0.5 to 0.543.

Compared with C22U C34G G39A C66U, C11G C22G C33G is higher in yeast fitness: no more than 0.5 for the first, 0.59 for the second.

Compared with C11G A40C C46U C60A, G23C C31U is higher in yeast fitness: no more than 0.5 for the first, 0.579 for the second.

Going from A20C to A21U G50C C66G, the yeast fitness falls from 1.01 to no more than 0.5.

G6U U32A G56C and U3C A14C A45C A65C cannot be ordered by yeast fitness: no more than 0.5 for the first, no more than 0.5 for the second.

C4G G17A A57U U59C and U3C C5U C24U A42C A57U cannot be ordered by yeast fitness: no more than 0.5 for the first, no more than 0.5 for the second.

U8A C27A A37U and A14G C34G A65U C66A cannot be ordered by yeast fitness: no more than 0.5 for the first, no more than 0.5 for the second.

First: A15U A40C
Second: A21G U59A A69G
The yeast fitness of the first is higher: 0.723 for the first, no more than 0.5 for the second.

First: U7G U54C
Second: G10A C24A G44A
The yeast fitness of the first is higher: 0.905 for the first, 0.553 for the second.

Going from G38C G50A U64C to A15G U19G C66U, the yeast fitness falls from 0.832 to 0.721.

Compared with U3C G17C, A15U C49U is lower in yeast fitness: 0.78 for the first, 0.731 for the second.

First: G56A A65G C66U G68A
Second: U3C G23C C30A A36G G38C
The yeast fitness of the first is higher: 0.609 for the first, no more than 0.5 for the second.

U3C A40U C49A A70U and U16C G44C C66U cannot be ordered by yeast fitness: no more than 0.5 for the first, no more than 0.5 for the second.

First: U2A C11G C31G
Second: A40C G44A
The yeast fitness of the first is lower: 0.6 for the first, 0.913 for the second.

Compared with U2C C24U, C5U A65C is lower in yeast fitness: 0.952 for the first, 0.922 for the second.

G12A A15G C27A and C22G C34G U35A A36U C55U cannot be ordered by yeast fitness: no more than 0.5 for the first, no more than 0.5 for the second.

Compared with G18A C34U A36G, C4U A43C is higher in yeast fitness: 0.525 for the first, 1.01 for the second.

First: A42U G68A
Second: C27A U53A
The yeast fitness of the first is higher: 0.927 for the first, 0.639 for the second.

Compared with C31G U35C, A15U C27U A36G C61U C62U is lower in yeast fitness: 0.823 for the first, no more than 0.5 for the second.

G6C A21G C24G C31A G44A and G10A A36U A43G C66A cannot be ordered by yeast fitness: no more than 0.5 for the first, no more than 0.5 for the second.

C5G A14U A37U A45C C62U and C5U C22G C24A cannot be ordered by yeast fitness: no more than 0.5 for the first, no more than 0.5 for the second.

G10A C30A A43C A57U and C5G U7A A20G U47G G50C G51C cannot be ordered by yeast fitness: no more than 0.5 for the first, no more than 0.5 for the second.

Compared with G51A G56A C62G, A15U C34G G51A C66U is higher in yeast fitness: no more than 0.5 for the first, 0.584 for the second.

First: C29A C33G A70G
Second: G10C C46U A65C
The yeast fitness of the first is lower: no more than 0.5 for the first, 0.621 for the second.

C11A G25C C29U A65U and C34U A37U C66U cannot be ordered by yeast fitness: no more than 0.5 for the first, no more than 0.5 for the second.

First: C4U A36G A40C G44C
Second: C29A A40U A45C C46A C49A A57G
The yeast fitness of the first is higher: 0.596 for the first, no more than 0.5 for the second.

First: C5A G12C C34U
Second: C11A G67A A70G
The yeast fitness of the first is lower: no more than 0.5 for the first, 0.562 for the second.

Going from C33A U35A A70C to G44A C46U C62U, the yeast fitness rises from no more than 0.5 to 0.723.

First: C30U G58A
Second: U8A A69C
The yeast fitness of the first is higher: 0.919 for the first, 0.915 for the second.

G17A C29U U35G A37C G38C A65C and G10A C30A A70G cannot be ordered by yeast fitness: no more than 0.5 for the first, no more than 0.5 for the second.

G50A A57C C66U and A40G G41A A42C A43G G44A A70U cannot be ordered by yeast fitness: no more than 0.5 for the first, no more than 0.5 for the second.

U3A A40G U53A and G9C C49G G50A C60G A65G A70G cannot be ordered by yeast fitness: no more than 0.5 for the first, no more than 0.5 for the second.

C11U G25C A40U C49U and C4A C5U C27U A37G cannot be ordered by yeast fitness: no more than 0.5 for the first, no more than 0.5 for the second.

U3C C11A A15C C24A C27A G41C and U26C C30U U59A A69U cannot be ordered by yeast fitness: no more than 0.5 for the first, no more than 0.5 for the second.

Going from G9A C11U A36C G48C to C31A G48A C66U, the yeast fitness rises from no more than 0.5 to 0.646.

Compared with C29G A43G A45C, U13G G38A is higher in yeast fitness: no more than 0.5 for the first, 0.781 for the second.

For A15G G63C, the yeast fitness was 0.918.
